From ChEMBL document CHEMBL2040734, “Benzothiazoles: search for anticancer agents” (2012)

What was measured:
Format in all cases: functional
NCI-H522 = assay: Cytotoxicity against human NCI-H522 cells assessed as cell growth at 1 uM after 48 hrs by sulforhodamine B assay; conditions: NCI-H522, 48 h, read-out: Activity
EKVX = assay: Cytotoxicity against human EKVX cells assessed as cell growth at 1 uM after 48 hrs by sulforhodamine B assay; conditions: read-out: Activity
Method in brief: (§1)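 Five-dose NCI panel run at 0.01, 0.1, 1, 10 and 100 µM. Cells were in RPMI 1640 with 5% FBS and 2 mM L-glutamine, seeded at 5000–40,000 cells/well and pre-incubated 24 h. Drug was diluted from a DMSO stock into medium with 50 µg/ml gentamicin. Exposure was 48 h at 37 °C, 5% CO2. Cells were fixed with cold TCA and stained with 0.4% SRB, read at 515 nm. Percent growth came from time-zero, control and test absorbances.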

NCI-H460 [1] = assay: Cytotoxicity against human NCI-H460 cells assessed as cell growth at 0.01 uM after 48 hrs by sulforhodamine B assay; conditions: NCI-H460, 48 h, read-out: Activity
SNB-75 = assay: Cytotoxicity against human SNB75 cells assessed as cell growth at 100 uM after 48 hrs by sulforhodamine B assay; conditions: SNB-75, 48 h, read-out: Activity
SK-OV-3 = assay: Cytotoxicity against human SKOV3 cells assessed as cell growth at 1 uM after 48 hrs by sulforhodamine B assay; conditions: SK-OV-3, 48 h, read-out: Activity
Malme-3M [2] = assay: Growth inhibition of human MALME-3M cells after 48 hrs by sulforhodamine B assay; conditions: for CC50: read-out: LC50 (the source's name)
Method in brief: (§2)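 Adherent NCI-60 lines were grown in RPMI 1640 with 5% FBS and 2 mM L-glutamine, plated at 5000–40,000 cells/well and preincubated 24 h. They were then exposed to five concentrations (0.01–100 µM, from a DMSO stock) for 48 h at 37 °C, 5% CO2. Cells were fixed with cold TCA (10% final, 60 min, 4 °C) and stained with 0.4% SRB. Dye was solubilized in 10 mM Tris base and A515 read. GI50 was derived from time-zero, control and treated absorbances.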

NCI-H23 = assay: Cytotoxicity against human NCI-H23 cells assessed as cell growth at 0.1 uM after 48 hrs by sulforhodamine B assay; conditions: NCI-H23, 48 h, read-out: Activity
TK-10 = assay: Cytotoxicity against human TK10 cells assessed as cell growth at 0.1 uM after 48 hrs by sulforhodamine B assay; conditions: TK-10, 48 h, read-out: Activity
SK-MEL-5 = assay: Cytotoxicity against human SK-MEL-5 cells assessed as cell growth at 0.1 uM after 48 hrs by sulforhodamine B assay; conditions: SK-MEL-5, 48 h, read-out: Activity
HCC 2998 = assay: Cytotoxicity against human HCC2998 cells assessed as cell growth at 100 uM after 48 hrs by sulforhodamine B assay; conditions: HCC 2998, 48 h, read-out: Activity; method in brief: as §1
SN12C = assay: Cytotoxicity against human SN12C cells assessed as cell growth at 1 uM after 48 hrs by sulforhodamine B assay; conditions: read-out: Activity
DU-145 = assay: Cytotoxicity against human DU145 cells assessed as cell growth at 0.1 uM after 48 hrs by sulforhodamine B assay; conditions: DU-145, 48 h, read-out: Activity
Method in brief: (§3)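 NCI-60 five-dose screen. Cells were grown in RPMI 1640 with 5% FBS and 2 mM L-glutamine and preincubated 24 h. Compound (DMSO stock) was tested at 0.01, 0.1, 1, 10 and 100 µM for 48 h at 37 °C. Cells were fixed in situ with cold TCA (final 10%) and stained with 0.4% SRB. A515 was read, and percent growth was calculated against time-zero and control plates.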

SK-MEL-28 = assay: Cytotoxicity against human SK-MEL-28 cells assessed as cell growth at 10 uM after 48 hrs by sulforhodamine B assay; conditions: SK-MEL-28, 48 h, read-out: Activity
A498 = assay: Cytotoxicity against human A498 cells assessed as cell growth at 0.1 uM after 48 hrs by sulforhodamine B assay; conditions: A498, 48 h, read-out: Activity; method in brief: as §3
NCI-H460 [3] = assay: Cytotoxicity against human NCI-H460 cells assessed as cell growth at 0.1 uM after 48 hrs by sulforhodamine B assay; conditions: NCI-H460, 48 h, read-out: Activity
SF-268 = assay: Growth inhibition of human SF268 cells after 48 hrs by sulforhodamine B assay; conditions: SF-268, 48 h; method in brief: as §2
MDA-MB-435 = assay: Cytotoxicity against human MDA-MB-435 cells assessed as cell growth at 1 uM after 48 hrs by sulforhodamine B assay; conditions: MDA-MB-435, 48 h, read-out: Activity
Malme-3M [4] = assay: Cytotoxicity against human MALME-3M cells assessed as cell growth at 0.1 uM after 48 hrs by sulforhodamine B assay; conditions: read-out: Activity
KM12 [5] = assay: Cytotoxicity against human KM12 cells assessed as cell growth at 100 uM after 48 hrs by sulforhodamine B assay; conditions: KM12, 48 h, read-out: Activity
RXF 393 = assay: Cytotoxicity against human RXF393 cells assessed as cell growth at 100 uM after 48 hrs by sulforhodamine B assay; conditions: RXF 393, 48 h, read-out: Activity
786-0 = assay: Cytotoxicity against human 786-0 cells assessed as cell growth at 0.1 uM after 48 hrs by sulforhodamine B assay; conditions: 786-0, 48 h, read-out: Activity; method in brief: as §3
SF-539 [6] = assay: Cytotoxicity against human SF539 cells assessed as cell growth at 1 uM after 48 hrs by sulforhodamine B assay; conditions: SF-539, 48 h, read-out: Activity
LOX IMVI = assay: Cytotoxicity against human LOXIMVI cells assessed as cell growth at 100 uM after 48 hrs by sulforhodamine B assay; conditions: read-out: Activity
CCRF-CEM = assay: Cytotoxicity against human CCRF-CEM cells assessed as cell growth at 0.1 uM after 48 hrs by sulforhodamine B assay; conditions: read-out: Activity
Method in brief: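 CCRF-CEM suspension leukemia cells in RPMI 1640 with 5% FBS and 2 mM L-glutamine, plated 24 h before dosing. Five concentrations (0.01–100 µM) were applied from a DMSO stock for 48 h at 37 °C. Settled cells were fixed with 80% TCA (final 16%) and stained with SRB, with read-out at 515 nm. Percent growth was derived from time-zero and control absorbances.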

MDA-MB-468 = assay: Cytotoxicity against human MDA-MB-468 cells assessed as cell growth at 1 uM after 48 hrs by sulforhodamine B assay; conditions: MDA-MB-468, 48 h, read-out: Activity
OVCAR-4 [7] = assay: Cytotoxicity against human OVCAR4 cells assessed as cell growth at 0.1 uM after 48 hrs by sulforhodamine B assay; conditions: OVCAR-4, 48 h, read-out: Activity
KM12 [8] = assay: Cytotoxicity against human KM12 cells assessed as cell growth at 1 uM after 48 hrs by sulforhodamine B assay; conditions: KM12, 48 h, read-out: Activity
OVCAR-4 [9] = assay: Cytotoxicity against human OVCAR4 cells assessed as cell growth at 100 uM after 48 hrs by sulforhodamine B assay; conditions: OVCAR-4, 48 h, read-out: Activity
SF-539 [10] = assay: Cytotoxicity against human SF539 cells assessed as cell growth at 10 uM after 48 hrs by sulforhodamine B assay; conditions: SF-539, 48 h, read-out: Activity

| SMILES | growth at 1 µM (NCI-H522) | growth at 1 µM (EKVX) | growth at 0.01 µM (NCI-H460 [1]) | growth at 100 µM (SNB-75) | growth at 1 µM (SK-OV-3) | TGI (Malme-3M [2]) | CC50 (Malme-3M [2]) | growth at 0.1 µM (NCI-H23) | growth at 0.1 µM (TK-10) | growth at 0.1 µM (SK-MEL-5) | growth at 100 µM (HCC 2998) | growth at 1 µM (SN12C) | growth at 0.1 µM (DU-145) | growth at 10 µM (SK-MEL-28) | growth at 0.1 µM (A498) | growth at 0.1 µM (NCI-H460 [3]) | GI50 (SF-268) | LC50 (concentration killing 50% of the starting cells) (SF-268) | TGI (SF-268) | growth at 1 µM (MDA-MB-435) | also measured |
| --- | --- | --- | --- | --- | --- | --- | --- | --- | --- | --- | --- | --- | --- | --- | --- | --- | --- | --- | --- | --- | --- |
| Cc1ccc2nc(Nc3c(C)cccc3C)sc2c1 | 38% | 62% | 102% | 32% | 91% | > 100 µM | > 100 µM | 92% | 94% | 92% | 62% | 65% | 102% | 45% | 68% | 103% | 29.3 µM | > 100 µM | > 100 µM | -8% | growth at 0.1 µM (Malme-3M [4]): 103%; growth at 100 µM (KM12 [5]): 48%; growth at 100 µM (RXF 393): 24%; growth at 0.1 µM (786-0): 97%; growth at 1 µM (SF-539 [6]): 76%; growth at 100 µM (LOX IMVI): 57%; growth at 0.1 µM (CCRF-CEM): 89%; growth at 1 µM (MDA-MB-468): 21%; growth at 0.1 µM (OVCAR-4 [7]): 89%; growth at 1 µM (KM12 [8]): 55%; growth at 100 µM (OVCAR-4 [9]): 77%; growth at 10 µM (SF-539 [10]): 57% |
| Clc1cccc(Cl)c1Nc1nc2cccc(Cl)c2s1 | 51% | 15% | 102% | 4% | 86% | 2.4 µM | 5.6 µM | 83% | 94% | 90% | -64% | 46% | 102% | -86% | 67% | 96% | 1.2 µM | 5.66 µM | 2.61 µM | 46% | GI50 (Malme-3M [2]): 1.03 µM; growth at 0.1 µM (Malme-3M [4]): 90%; growth at 100 µM (KM12 [5]): -98%; growth at 100 µM (RXF 393): -40%; growth at 0.1 µM (786-0): 94%; growth at 1 µM (SF-539 [6]): 77%; growth at 100 µM (LOX IMVI): -21%; growth at 0.1 µM (CCRF-CEM): 93%; growth at 1 µM (MDA-MB-468): 23%; growth at 0.1 µM (OVCAR-4 [7]): 83%; growth at 1 µM (KM12 [8]): 62%; growth at 100 µM (OVCAR-4 [9]): -87%; growth at 10 µM (SF-539 [10]): -81% |
